In BindingDB's records for doi:10.1021/jm950700s (Schering-Plough Research Institute, 1997):

How the values were obtained:
[1] = molecular target: Potassium-transporting ATPase alpha chain 1/subunit beta (Oryctolagus cuniculus); experiment: Inhibition of H+/K+ ATPase as reduced acid formation in rabbit gastric glands
[2] = molecular target: Potassium-transporting ATPase (Sus scrofa, UniProt P19156); experiment: Inhibition of purified H+/K+ ATPase at pH 7.4 as released inorganic phosphate from ATP using hog stomach gastric membrane vesicles
Procedure, shortened: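 Gastric membrane vesicles from hog stomach were prepared by differential and zonal density gradient centrifugation. Activity was read as inorganic phosphate released from ATP at pH 7.4. Protein was measured by the Bradford method against a gammaglobulin standard.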

Potassium-transporting ATPase, sequence (P19156 whole entry, looked up): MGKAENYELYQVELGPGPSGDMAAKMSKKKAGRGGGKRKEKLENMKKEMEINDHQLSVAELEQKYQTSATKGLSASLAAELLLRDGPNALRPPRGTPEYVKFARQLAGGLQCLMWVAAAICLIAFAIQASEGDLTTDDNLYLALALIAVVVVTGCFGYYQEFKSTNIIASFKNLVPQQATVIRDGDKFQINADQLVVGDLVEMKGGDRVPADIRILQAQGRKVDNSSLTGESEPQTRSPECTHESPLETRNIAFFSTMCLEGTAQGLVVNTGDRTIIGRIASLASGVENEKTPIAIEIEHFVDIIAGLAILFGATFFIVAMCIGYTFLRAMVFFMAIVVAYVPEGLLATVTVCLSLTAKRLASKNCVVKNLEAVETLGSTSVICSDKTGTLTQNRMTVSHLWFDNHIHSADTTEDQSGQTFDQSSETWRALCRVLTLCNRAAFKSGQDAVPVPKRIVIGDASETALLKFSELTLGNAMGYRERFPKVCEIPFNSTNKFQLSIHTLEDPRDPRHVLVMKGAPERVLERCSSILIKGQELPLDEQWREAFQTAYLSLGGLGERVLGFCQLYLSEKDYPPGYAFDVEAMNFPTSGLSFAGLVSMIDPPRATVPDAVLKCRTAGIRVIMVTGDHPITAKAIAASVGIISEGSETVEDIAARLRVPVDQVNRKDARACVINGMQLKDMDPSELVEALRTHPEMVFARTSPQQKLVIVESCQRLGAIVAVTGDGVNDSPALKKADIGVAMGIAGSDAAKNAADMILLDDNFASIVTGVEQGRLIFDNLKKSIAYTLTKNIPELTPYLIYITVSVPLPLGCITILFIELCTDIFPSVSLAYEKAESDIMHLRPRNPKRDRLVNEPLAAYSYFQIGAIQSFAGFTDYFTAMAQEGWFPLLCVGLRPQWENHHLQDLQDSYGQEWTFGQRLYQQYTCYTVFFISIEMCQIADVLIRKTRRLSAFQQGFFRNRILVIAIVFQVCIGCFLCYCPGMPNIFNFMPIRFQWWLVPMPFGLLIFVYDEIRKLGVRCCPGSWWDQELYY

IC50 [1] [µM] | IC50 [2] [µM] | SMILES
442 | 206 | Cc1nc2c(C/C=C/c3ccccc3)cccn2c1CC#N
 | 178 | Cc1nc2c(OCc3ccccc3)nccn2c1N
